Experimental findings from ChEMBL document CHEMBL5678798 (Clin Cancer Res, 2009) are described below.

Active and inactive are the calls of the source. The rule behind the calls is not given here.

The nature of series [1]: Antiproliferative activity against human TC71 cells assessed as reduction in cell viability after 72 hrs by CellTiter-Glo assay. Type of series: functional, cell-based. The conditions noted are these: TC-71, 72 h. In outline: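 Cells seeded in 96-well plates, left overnight at 37°C, then exposed to a range of test concentrations for 72 h. Viability read by CellTiter-Glo luminescence; IC50 from four-parameter curve fit. Lines kept at 37°C, 5% CO2, in recommended growth medium.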

Series [2] deals with NCI-H929. The series can be described thus: Induction of cell cycle arrest in human NCI-H929 cells assessed as increase in cells accumulation at G1 phase at 0.03 to 10 uM incubated for 24 to 48 hrs by propidium iodide staining based flow cytometric analysis. Type of series: functional. The conditions noted are these: dose 0.03-10 µM, time lower 24.0 hrs, time upper […]. In outline: (§1)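 COLO 205, MCF-7 or NCI-H929 cells seeded in 96-well plates overnight at 37°C, then exposed to DMSO or increasing compound concentrations for 24 or 48 h. Fixed and stained with propidium iodide (Vindelov method), then analysed by flow cytometry for sub-G1, G1, S and G2-M fractions. Experiment repeated twice.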

Series [3] deals with NCI-H929. The series can be described thus: Induction of cell cycle arrest in human NCI-H929 cells assessed as cells accumulation at G2 phase at 1 umol/L incubated for 48 hrs by propidium iodide staining based flow cytometric analysis (reference value: 33%). The conditions noted are these: dose 1 µmol/L, at 1 µM. Type of series: functional. Put shortly:
as §1

The nature of series [4]: Toxicity in nu/nu CD-1 mouse xenografted with human COLO 205 cells assessed as reduction in body weight at 30 mg/kg, po administered twice daily for 21 days relative to control. Type of series: organism-based. Set-up: scale not given: the % may be the effect or the level left. The conditions noted are these: in vivo, 504 h, time 21 day.
A short description of series [5]: In vivo inhibition of IGF1R in mouse NIH-3T3/LISN cells implanted in IGF1-stimulated nu/nu CD-1 mouse assessed as reduction in IGF1R phosphorylation at 30 mg/kg, po pretreated for 4 hrs followed by IGF1 stimulation and measured after 10 min by […] relative to control. Type of series: functional. The conditions noted are these: 4.167 h, time 250 min. In outline:
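Female nu/nu CD-1 mice, three per group, bearing ~500 mm3 tumors, given one oral dose of compound or vehicle. At 4 h, 10 µg hIGF-I i.v. via tail vein; saline controls. Tumor and blood taken 10 min later. Tumor lysates in RIPA captured on anti-IGF-IR plates and probed with europium anti-phosphotyrosine. Phospho/total IGF-IR expressed as % of ligand-stimulated control. Blood levels by LC-MS/MS.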

Series [6] has as its target Calcium/calmodulin-dependent protein kinase kinase 2 (Homo sapiens, UniProt Q96RR4). The series can be described thus: Inhibition of CAMKK2 (unknown origin).
Series [7] addresses Phosphatidylinositol 4,5-bisphosphate 3-kinase catalytic subunit alpha isoform (Homo sapiens, UniProt P42336). Nature of the series: Inhibition of PI3Kalpha (unknown origin).
The target of series [8] is Serine/threonine-protein kinase MRCK beta (Homo sapiens) (UniProt Q9Y5S2). The series can be described thus: Inhibition of N-terminal His6-tagged recombinant human MRCKbeta (1 to 473 residues) expressed in baculovirus infected Sf21 cells at 0.3 uM by filter binding assay relative to control.
Series [9] addresses Serine/threonine-protein kinase pim-3 (Homo sapiens) (UniProt Q86V86). Nature of the series: Inhibition of N-terminal 6His-tagged recombinant human Pim-3 expressed in baculovirus infected Sf21 cells at 0.3 uM by filter binding assay relative to control. In outline: (§2)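 Outsourced single-concentration screen in a commercial panel of 233 protein kinases, run as radiometric filter-binding activity assays. Test agent was tested at 0.3 or 3 µmol/L, as given in each line, from a 10 mmol/L DMSO stock. Activity is expressed as percent inhibition relative to control.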

Series [10] addresses Rho-associated protein kinase 2 (Homo sapiens) (UniProt O75116). The series can be described thus: Inhibition of N-terminal His6-tagged recombinant human ROCK-II (11 to 552 residues) expressed in baculovirus infected Sf21 cells at 0.3 uM by filter binding assay relative to control.
In series [11] the target is BDNF/NT-3 growth factors receptor (Homo sapiens) (UniProt Q16620). Nature of the series: Inhibition of N-terminal His6 tagged recombinant human TrkB (455 to end residues) expressed in baculovirus infected Sf21 cells at 0.3 uM by filter binding assay relative to control. In outline:
as §2

The target in series [12] is Testis-specific serine/threonine-protein kinase 1 (Homo sapiens) (UniProt Q9BXA7). The series can be described thus: Inhibition of 6His-tagged recombinant human full length TSSK1 expressed in baculovirus infected Sf21 cells at 0.3 uM by filter binding assay relative to control. In outline: (§3)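 KinaseProfiler panel of 233 kinases: radiometric filter-binding activity assays with compound at 0.3 or 3 µmol/L. Read-out is percent inhibition.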

Series [13] has as its target Testis-specific serine/threonine-protein kinase 2 (Homo sapiens) (UniProt Q96PF2). Nature of the series: Inhibition of N-terminal His6-tagged recombinant full length human TSSK2 expressed in baculovirus infected Sf21 cells at 0.3 uM by filter binding assay relative to control. Put shortly:
as §2

Series [14] has as its target Activin receptor type-1B (Homo sapiens) (UniProt P36896). Nature of the series: Inhibition of N-terminal GST-tagged recombinant human ALK4 (150 to end residues) expressed in baculovirus infected Sf21 cells at 3 uM by filter binding assay relative to control. Put shortly: as §2
Series [15] has as its target Calcium/calmodulin-dependent protein kinase type IV (Homo sapiens) (UniProt Q16566). The series can be described thus: Inhibition of C-terminal His6-tagged recombinant full length human CaMKIV expressed in baculovirus infected Sf21 cells at 3 uM by filter binding assay relative to control. Put shortly:
as §3

The target in series [16] is Discoidin domain-containing receptor 2 (Homo sapiens) (UniProt Q16832). Nature of the series: Inhibition of N-terminal His6-tagged recombinant human DDR2 (467 to end residues) expressed in baculovirus infected Sf21 cells at 3 uM by filter binding assay relative to control.
Series [17] has as its target Dual specificity tyrosine-phosphorylation-regulated kinase 2 (Homo sapiens) (UniProt Q92630). Nature of the series: Inhibition of 6His-tagged recombinant full-length human DYRK2 expressed in baculovirus infected Sf21 cells at 3 uM by filter binding assay relative to control. Put shortly: as §3
Series [18] has as its target Homeodomain-interacting protein kinase 2 (Homo sapiens) (UniProt Q9H2X6). Nature of the series: Inhibition of N-terminal His6-tagged recombinant human HIPK2 (165 to 564 residues) expressed in baculovirus infected Sf21 cells at 3 uM by filter binding assay relative to control.
Series [19] deals with Protein-tyrosine kinase 2-beta (Homo sapiens) (UniProt Q14289). The series can be described thus: Inhibition of N-Terminal His6-tagged recombinant full-length human Pyk2 expressed in baculovirus infected Sf21 cells at 3 uM by filter binding assay relative to control. Put shortly:
as §3

Series [20] addresses Serine/threonine-protein kinase Sgk2 (Homo sapiens) (UniProt Q9HBY8). The series can be described thus: Inhibition of human SGK2 at 3 uM by filter binding assay relative to control.
Series [21] concerns the target Tyrosine-protein kinase ABL1 (Homo sapiens, UniProt P00519). Nature of the series: Inhibition of N-terminal His6-tagged recombinant human Abl (27 to end residues) expressed in baculovirus infected Sf21 cells by filter binding assay.
For series [22], the target named is Tyrosine-protein kinase Fes/Fps (Homo sapiens, UniProt P07332). The series can be described thus: Inhibition of N-terminal His6-tagged recombinant full length human Fes expressed in baculovirus infected Sf21 cells by filter binding assay.
In series [23] the target is Insulin receptor (Mus musculus) (UniProt P15208). The conditions noted are these: CD-1, dose >= 30.0 mg/kg, route po, time 4.25 hrs.

Calcium/calmodulin-dependent protein kinase type IV (Homo sapiens), sequence (Q16566 whole entry): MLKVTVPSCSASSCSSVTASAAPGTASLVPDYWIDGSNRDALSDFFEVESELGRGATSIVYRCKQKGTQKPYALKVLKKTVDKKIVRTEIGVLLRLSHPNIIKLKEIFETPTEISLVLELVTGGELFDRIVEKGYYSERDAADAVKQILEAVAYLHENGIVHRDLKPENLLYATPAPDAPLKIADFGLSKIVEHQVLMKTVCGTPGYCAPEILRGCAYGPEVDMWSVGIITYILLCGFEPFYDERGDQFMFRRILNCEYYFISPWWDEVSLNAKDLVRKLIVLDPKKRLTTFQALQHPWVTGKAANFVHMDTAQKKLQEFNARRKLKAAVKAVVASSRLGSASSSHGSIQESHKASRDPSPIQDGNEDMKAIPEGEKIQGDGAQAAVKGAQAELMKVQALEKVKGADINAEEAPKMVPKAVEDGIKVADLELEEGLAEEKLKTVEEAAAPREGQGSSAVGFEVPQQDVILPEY
Serine/threonine-protein kinase MRCK beta (Homo sapiens), sequence (Q9Y5S2 whole entry, the tested form may be a part): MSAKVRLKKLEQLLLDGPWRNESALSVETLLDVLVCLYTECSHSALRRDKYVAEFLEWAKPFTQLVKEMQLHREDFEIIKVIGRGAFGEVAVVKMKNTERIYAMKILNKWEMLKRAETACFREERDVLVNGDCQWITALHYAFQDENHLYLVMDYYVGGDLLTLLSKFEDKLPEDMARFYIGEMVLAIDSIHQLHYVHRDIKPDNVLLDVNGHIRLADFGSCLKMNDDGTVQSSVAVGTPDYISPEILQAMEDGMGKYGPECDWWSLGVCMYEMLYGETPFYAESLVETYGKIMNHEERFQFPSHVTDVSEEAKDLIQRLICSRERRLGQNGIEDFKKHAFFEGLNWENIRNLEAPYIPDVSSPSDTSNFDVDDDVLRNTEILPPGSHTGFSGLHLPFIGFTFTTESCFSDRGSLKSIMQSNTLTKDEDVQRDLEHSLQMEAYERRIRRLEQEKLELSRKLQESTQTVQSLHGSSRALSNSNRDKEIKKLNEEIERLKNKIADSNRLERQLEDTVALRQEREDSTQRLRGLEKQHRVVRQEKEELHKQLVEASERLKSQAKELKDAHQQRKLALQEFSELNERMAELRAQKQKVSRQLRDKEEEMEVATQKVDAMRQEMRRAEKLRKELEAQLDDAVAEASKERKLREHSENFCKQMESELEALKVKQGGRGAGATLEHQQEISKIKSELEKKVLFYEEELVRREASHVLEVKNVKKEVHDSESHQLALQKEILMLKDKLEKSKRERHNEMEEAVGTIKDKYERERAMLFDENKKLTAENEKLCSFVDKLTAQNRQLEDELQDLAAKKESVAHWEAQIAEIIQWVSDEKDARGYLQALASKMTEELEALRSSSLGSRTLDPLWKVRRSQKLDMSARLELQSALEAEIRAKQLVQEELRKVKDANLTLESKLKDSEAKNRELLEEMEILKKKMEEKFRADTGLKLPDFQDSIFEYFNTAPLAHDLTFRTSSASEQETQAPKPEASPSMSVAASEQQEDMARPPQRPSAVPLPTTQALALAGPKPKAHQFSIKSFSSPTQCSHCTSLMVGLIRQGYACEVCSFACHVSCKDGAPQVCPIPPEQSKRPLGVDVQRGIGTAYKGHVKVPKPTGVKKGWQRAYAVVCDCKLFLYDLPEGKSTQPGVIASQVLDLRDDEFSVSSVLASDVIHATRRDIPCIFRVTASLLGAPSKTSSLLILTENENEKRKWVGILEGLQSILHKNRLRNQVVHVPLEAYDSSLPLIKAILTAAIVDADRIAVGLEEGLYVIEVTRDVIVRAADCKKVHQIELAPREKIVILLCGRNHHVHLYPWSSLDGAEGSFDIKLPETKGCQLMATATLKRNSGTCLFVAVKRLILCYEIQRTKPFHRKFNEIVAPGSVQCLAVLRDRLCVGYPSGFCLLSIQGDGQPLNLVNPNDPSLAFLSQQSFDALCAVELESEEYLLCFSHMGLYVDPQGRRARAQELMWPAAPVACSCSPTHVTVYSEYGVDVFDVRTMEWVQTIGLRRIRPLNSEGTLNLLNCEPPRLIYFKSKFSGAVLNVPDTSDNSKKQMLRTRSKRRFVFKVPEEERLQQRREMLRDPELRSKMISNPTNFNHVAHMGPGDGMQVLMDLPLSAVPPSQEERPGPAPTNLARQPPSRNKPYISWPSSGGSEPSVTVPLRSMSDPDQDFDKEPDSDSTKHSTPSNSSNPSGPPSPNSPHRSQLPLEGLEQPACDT
Tyrosine-protein kinase Fes/Fps, sequence (P07332 whole entry): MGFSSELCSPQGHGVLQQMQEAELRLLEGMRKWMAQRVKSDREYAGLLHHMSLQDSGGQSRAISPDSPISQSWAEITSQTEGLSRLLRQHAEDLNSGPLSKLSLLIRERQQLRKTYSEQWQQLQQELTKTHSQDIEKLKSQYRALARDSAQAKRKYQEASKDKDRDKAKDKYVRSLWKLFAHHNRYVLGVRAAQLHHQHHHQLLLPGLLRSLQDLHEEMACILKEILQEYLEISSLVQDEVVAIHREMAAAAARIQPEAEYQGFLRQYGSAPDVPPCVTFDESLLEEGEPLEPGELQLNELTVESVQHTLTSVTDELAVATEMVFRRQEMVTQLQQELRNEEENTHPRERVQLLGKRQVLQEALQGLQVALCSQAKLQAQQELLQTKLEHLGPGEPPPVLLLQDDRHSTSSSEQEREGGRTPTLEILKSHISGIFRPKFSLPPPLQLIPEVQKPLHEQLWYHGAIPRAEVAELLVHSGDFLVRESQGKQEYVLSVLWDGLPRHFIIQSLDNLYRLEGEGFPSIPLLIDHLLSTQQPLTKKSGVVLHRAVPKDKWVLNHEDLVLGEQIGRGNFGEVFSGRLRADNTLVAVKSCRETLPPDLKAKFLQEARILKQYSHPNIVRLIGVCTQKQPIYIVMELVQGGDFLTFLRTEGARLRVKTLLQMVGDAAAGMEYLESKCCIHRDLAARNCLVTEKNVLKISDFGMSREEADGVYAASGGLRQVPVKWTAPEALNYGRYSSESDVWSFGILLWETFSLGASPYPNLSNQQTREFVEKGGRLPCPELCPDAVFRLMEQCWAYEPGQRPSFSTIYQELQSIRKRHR
Rho-associated protein kinase 2 (Homo sapiens), sequence (O75116 whole entry, looked up, the tested form may be a part): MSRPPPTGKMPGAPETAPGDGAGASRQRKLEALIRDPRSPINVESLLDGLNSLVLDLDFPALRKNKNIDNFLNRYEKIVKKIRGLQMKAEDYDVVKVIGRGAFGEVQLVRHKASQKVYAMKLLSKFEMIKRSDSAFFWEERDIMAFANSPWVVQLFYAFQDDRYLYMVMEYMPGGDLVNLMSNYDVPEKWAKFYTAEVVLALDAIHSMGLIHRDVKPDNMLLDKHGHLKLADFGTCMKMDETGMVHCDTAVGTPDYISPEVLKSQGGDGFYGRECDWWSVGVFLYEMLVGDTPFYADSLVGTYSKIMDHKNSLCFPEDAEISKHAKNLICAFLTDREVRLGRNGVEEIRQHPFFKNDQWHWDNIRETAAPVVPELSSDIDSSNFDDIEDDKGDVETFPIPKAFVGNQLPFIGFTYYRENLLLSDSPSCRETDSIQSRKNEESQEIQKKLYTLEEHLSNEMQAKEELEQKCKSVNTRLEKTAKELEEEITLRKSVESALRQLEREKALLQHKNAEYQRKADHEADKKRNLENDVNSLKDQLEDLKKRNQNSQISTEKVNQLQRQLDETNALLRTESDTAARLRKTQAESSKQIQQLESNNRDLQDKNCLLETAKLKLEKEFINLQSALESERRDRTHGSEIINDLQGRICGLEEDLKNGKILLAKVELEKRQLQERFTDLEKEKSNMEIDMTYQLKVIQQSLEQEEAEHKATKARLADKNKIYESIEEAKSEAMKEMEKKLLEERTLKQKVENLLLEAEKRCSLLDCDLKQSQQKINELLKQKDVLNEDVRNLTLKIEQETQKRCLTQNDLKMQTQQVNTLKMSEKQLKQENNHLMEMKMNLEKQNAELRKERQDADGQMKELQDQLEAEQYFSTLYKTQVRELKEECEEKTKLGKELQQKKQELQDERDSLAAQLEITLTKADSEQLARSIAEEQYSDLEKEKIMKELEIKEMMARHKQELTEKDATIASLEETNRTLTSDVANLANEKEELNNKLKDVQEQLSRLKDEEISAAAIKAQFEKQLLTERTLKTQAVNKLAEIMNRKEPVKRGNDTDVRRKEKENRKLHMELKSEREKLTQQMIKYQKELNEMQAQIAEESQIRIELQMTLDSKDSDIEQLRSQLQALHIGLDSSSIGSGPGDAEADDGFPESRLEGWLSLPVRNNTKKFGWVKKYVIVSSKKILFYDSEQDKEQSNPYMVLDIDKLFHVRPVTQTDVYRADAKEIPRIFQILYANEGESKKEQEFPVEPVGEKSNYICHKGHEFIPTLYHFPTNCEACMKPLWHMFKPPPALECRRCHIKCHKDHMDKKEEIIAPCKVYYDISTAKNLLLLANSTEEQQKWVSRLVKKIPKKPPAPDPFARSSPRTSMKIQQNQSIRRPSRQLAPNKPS
Testis-specific serine/threonine-protein kinase 2 (Homo sapiens), sequence (Q96PF2 whole entry): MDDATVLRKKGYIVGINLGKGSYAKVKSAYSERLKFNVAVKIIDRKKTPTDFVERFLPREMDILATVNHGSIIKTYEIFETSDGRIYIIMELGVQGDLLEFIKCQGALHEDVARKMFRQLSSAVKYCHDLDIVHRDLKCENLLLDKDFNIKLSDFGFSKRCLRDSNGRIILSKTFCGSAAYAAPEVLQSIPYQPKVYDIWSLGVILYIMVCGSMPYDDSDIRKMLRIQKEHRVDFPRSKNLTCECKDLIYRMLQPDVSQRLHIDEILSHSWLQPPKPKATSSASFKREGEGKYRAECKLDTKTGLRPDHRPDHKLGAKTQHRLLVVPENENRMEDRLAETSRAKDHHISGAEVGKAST

`CCc1cc(Nc2nccc(-c3c(-c4ccc(OC)c(C(=O)Nc5c(F)cccc5F)c4)nc4ccccn34)n2)c(OC)cc1N1CCC(N2CCN(S(C)(=O)=O)CC2)CC1`: the IC50 in series [1] was 35 nM; in [6], above 10000 nM; in series [7] it was above 10000 nM; in series [21], 4750 nM; in [22], 148 nM. Besides, in the series on NCI-H929 [2], the outcome was Active. Also, the results for the Activity (with NCI-H929 [3]; in series [4]) were 8% and above 20%, respectively. Further, the inhibition in vivo at 30 mg/kg in series [5] stood at 99%. The inhibition in [8] was -10%; in series [9], -10%; in [10] it was -8%; in series [11], 4%; in series [12], 10%; in series [13] it was 4%. For the same compound, the inhibition in [14] is -10%; in series [15] it was 10%; in [16], 10%; in series [17], -8%; in series [18], 4%; in series [19], 24%. The inhibition in series [20] is 25%; in [23], “Dose-Dependent Effect”.
